Data reported in ChEMBL document CHEMBL1143425, “Paradoxical growth effect of caspofungin observed on biofilms and planktonic cells of five different Candida species” (2007).
In brackets after ≈: the same amount, converted by molar mass. Activity calls are given as the source filed them.

How the values were obtained:
Candida albicans [1] = assay: Antimicrobial activity against Candida albicans BR-A1 grown as planktonic cell after 48 hrs by XTT reduction assay; assay type: functional
In short: (§1)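 Planktonic broth microdilution followed CLSI M27-A2, with caspofungin dissolved in water. After 48 h, XTT-menadione was added to the wells and plates were kept 1 h at 35°C in the dark. Plates were then centrifuged and supernatant A490 was read. MIC was the lowest concentration giving a 50% decrease in metabolic activity versus drug-free control. Paradoxical growth was defined as ≥20% of control activity above the MIC.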

Candida albicans [2] = assay: Antimicrobial activity against Candida albicans BR-A2 grown as planktonic cell after 48 hrs by XTT reduction assay; assay type: functional; in short: as §1
Candida tropicalis [3] = assay: Antimicrobial activity against Candida tropicalis BR-A8 grown as planktonic cell after 48 hrs by XTT reduction assay; assay type: functional; in short: as §1
Candida tropicalis [4] = assay: Antimicrobial activity against Candida tropicalis BR-A14 grown as planktonic cell after 48 hrs by XTT reduction assay; assay type: functional
In short: (§2)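 Planktonic broth microdilution followed CLSI M27-A2, with caspofungin dissolved in water. After 48 h, XTT-menadione was added to each well and plates were incubated 1 h at 35°C in the dark. Cells were pelleted by centrifugation and the supernatant was read at 490 nm. MIC was the lowest concentration giving a 50% drop in metabolic activity versus the drug-free control. PG was ≥20% of drug-free activity above the MIC.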

Candida tropicalis [5] = assay: Antimicrobial activity against Candida tropicalis BR-A20 grown as planktonic cell after 48 hrs by XTT reduction assay; assay type: functional; in short: as §2
Candida parapsilosis [6] = assay: Antimicrobial activity against Candida parapsilosis BR-A26 grown as planktonic cell after 48 hrs by XTT reduction assay; assay type: functional; settings: Lodderomyces parapsilosis; in short: as §1
Candida parapsilosis [7] = assay: Antimicrobial activity against Candida parapsilosis BR-A28 grown as planktonic cell after 48 hrs by XTT reduction assay; assay type: functional; settings: Lodderomyces parapsilosis; in short: as §1
Candida parapsilosis [8] = assay: Antimicrobial activity against Candida parapsilosis BR-A30 grown as planktonic cell after 48 hrs by XTT reduction assay; assay type: functional; settings: Lodderomyces parapsilosis; in short: as §1
Candida orthopsilosis [9] = assay: Antimicrobial activity against Candida orthopsilosis BR-A32 grown as planktonic cell after 48 hrs by XTT reduction assay; assay type: functional; settings: Lodderomyces orthopsilosis; in short: as §1
Candida metapsilosis [10] = assay: Antimicrobial activity against Candida metapsilosis BR-A40 grown as planktonic cell assessed as paradoxical growth after 48 hrs by XTT reduction assay; assay type: functional, organism-based
In short: (§3)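 Planktonic cells were tested by CLSI M27-A2 broth microdilution with caspofungin in water, incubated 48 h. XTT-menadione was added to each well, plates were held 1 h at 35°C in the dark and centrifuged, and supernatant absorbance was read at 490 nm. MIC was defined as 50% decrease in metabolic activity versus drug-free control. PG was defined as ≥20% of control activity at concentrations above MIC.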

Candida parapsilosis [11] = assay: Antimicrobial activity against Candida parapsilosis 22019 grown as planktonic cell after 48 hrs by XTT reduction assay; assay type: functional; settings: Lodderomyces parapsilosis, 22019, 48 h; in short: as §1
Candida tropicalis [12] = assay: Antimicrobial activity against Candida tropicalis BR-A9 grown as planktonic cell assessed as concentration producing paradoxical growth after 48 hrs by XTT reduction assay; assay type: functional; in short: as §2
Candida parapsilosis [13] = assay: Antimicrobial activity against Candida parapsilosis BR-A30 grown as planktonic cell assessed as paradoxical growth after 48 hrs by XTT reduction assay; assay type: functional, organism-based; in short: as §2
Candida metapsilosis [14] = assay: Antimicrobial activity against Candida metapsilosis BR-A44 grown as planktonic cell assessed as paradoxical growth after 48 hrs by XTT reduction assay; assay type: functional, organism-based; in short: as §3
Candida tropicalis [15] = assay: Antimicrobial activity against Candida tropicalis BR-A18 grown as biofilm after 48 hrs by XTT reduction assay; assay type: functional
In short: (§4)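 Clinical isolates were grown overnight (18 h, 35°C, 120 rpm) in RPMI 1640 with MOPS, pH 7.0, then washed and set to ~1 × 10^7 cells/ml. Cells attached for 1.5 h at 37°C, 75 rpm, then biofilms grew 24 h. Caspofungin was given as doubling dilutions of 2–1,024 μg/ml for 48 h at 35°C, 75 rpm. Read-out was XTT-menadione in PBS, 1 h at 35°C in the dark, A490, cell-free blank subtracted. MIC was a 50% drop in activity versus drug-free; PG was >50% of control above MIC. Run in duplicate.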

Candida tropicalis [16] = assay: Antimicrobial activity against Candida tropicalis BR-A20 grown as biofilm after 48 hrs by XTT reduction assay; assay type: functional
In short: (§5)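 Isolates were grown on Sabouraud agar (30°C, 24 h), then overnight in RPMI 1640 with MOPS, pH 7.0, at 35°C with shaking. Cells were washed and set to ~1 × 10^7 cells/ml, attached 1.5 h at 37°C, and grown 24 h. Biofilms were then exposed to caspofungin in 10 twofold dilutions (2–1,024 μg/ml) for 48 h at 35°C with shaking. Read-out was XTT-menadione, 1 h, 35°C, dark, A490, cell-free blank subtracted. MIC was the 50% drop in activity versus drug-free control. Tested in duplicate.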

Candida tropicalis [17] = assay: Antimicrobial activity against Candida tropicalis BR-A24 grown as biofilm after 48 hrs by XTT reduction assay; assay type: functional; in short: as §5
Candida parapsilosis [18] = assay: Antimicrobial activity against Candida parapsilosis BR-A30 grown as biofilm after 48 hrs by XTT reduction assay; assay type: functional; settings: Lodderomyces parapsilosis; in short: as §4
Candida orthopsilosis [19] = assay: Antimicrobial activity against Candida orthopsilosis BR-A36 grown as biofilm after 48 hrs by XTT reduction assay; assay type: functional; settings: Lodderomyces orthopsilosis; in short: as §5
Candida tropicalis [20] = assay: Antimicrobial activity against Candida tropicalis BR-A20 grown as biofilm assessed as concentration producing paradoxical growth after 48 hrs by XTT reduction assay; assay type: functional; in short: as §4
Candida orthopsilosis [21] = assay: Antimicrobial activity against Candida orthopsilosis BR-A34 grown as biofilm assessed as concentration producing paradoxical growth after 48 hrs by XTT reduction assay; assay type: functional
In short: (§6)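 Sabouraud-grown cells were shaken overnight (18 h, 120 rpm, 35°C) in RPMI 1640 with MOPS at pH 7.0, then washed and set at ~1 × 10^7 cells/ml. Attachment lasted 1.5 h at 37°C, and growth ran 24 h before challenge. Caspofungin was added in RPMI at 2–1,024 μg/ml (10 doublings) for 48 h at 35°C with shaking. XTT-menadione was read at 490 nm after 1 h at 35°C in the dark, with blank wells subtracted. MIC was taken as 50% reduction versus drug-free wells, and PG as >50% of control above MIC. Assays were run in duplicate.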

Candida orthopsilosis [22] = assay: Antimicrobial activity against Candida orthopsilosis BR-A37 grown as biofilm assessed as concentration producing paradoxical growth after 48 hrs by XTT reduction assay; assay type: functional; in short: as §6
Candida tropicalis [23] = assay: Effect on morphology in Candida tropicalis grown as biofilm assessed as inhibition of hyphae and pseudohyphae at 8 ug/ml after 48 hrs; assay type: functional, organism-based
In short: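 Overnight RPMI 1640 cultures (MOPS, pH 7.0) were washed and set to about 1 × 10^7 cells/ml, then attached to polystyrene wells for 1.5 h at 37°C at 75 rpm. After 24 h biofilm growth, wells were washed and given doubling caspofungin dilutions (2–1,024 μg/ml in RPMI) for 48 h at 35°C at 75 rpm. Biofilms were viewed in situ by inverted light microscopy at ×200 alongside drug-free wells.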

Candida albicans [24] = assay: Effect on morphology in Candida albicans grown as biofilm assessed as rounding and clumping at 32 ug/ml after 48 hrs; assay type: functional, organism-based
In short: (§7)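 Biofilms formed in RPMI 1640 wells were exposed to caspofungin for 48 h and compared with drug-free control wells. Wells were examined in the plate under an inverted light microscope at ×200 and photographed.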

Candida orthopsilosis [25] = assay: Effect on morphology in Candida orthopsilosis grown as biofilm assessed as rounding and clumping at 32 ug/ml after 48 hrs; assay type: functional, organism-based; in short: as §7

CC[C@H](C)C[C@H](C)CCCCCCCCC(=O)N[C@H]1C[C@@H](O)[C@@H](NCCN)NC(=O)[C@@H]2[C@@H](O)CCN2C(=O)[C@H]([C@H](O)CCN)NC(=O)[C@H]([C@H](O)[C@@H](O)c2ccc(O)cc2)NC(=O)[C@@H]2C[C@@H](O)CN2C(=O)[C@H]([C@@H](C)O)NC1=O [CASPOFUNGIN]
MIC (Candida albicans [1]): 0.5 µg/mL (≈ 0.457 µM) | MIC (Candida albicans [2]): 0.5 µg/mL (≈ 0.457 µM) | MIC (Candida tropicalis [3]): 1 µg/mL (≈ 0.915 µM) | MIC (Candida tropicalis [4]): 0.5 µg/mL (≈ 0.457 µM) | MIC (Candida tropicalis [5]): 0.5 µg/mL (≈ 0.457 µM) | MIC (Candida parapsilosis [6]): 2 µg/mL (≈ 1.83 µM) | MIC (Candida parapsilosis [7]): 2 µg/mL (≈ 1.83 µM) | MIC (Candida parapsilosis [8]): 2 µg/mL (≈ 1.83 µM) | MIC (Candida orthopsilosis [9]): 2 µg/mL (≈ 1.83 µM) | Activity (Candida metapsilosis [10]): inactive | MIC (Candida parapsilosis [11]): 2 µg/mL (≈ 1.83 µM) | Activity (Candida tropicalis [12]): 8 µg/mL | Activity (Candida parapsilosis [13]): inactive | Activity (Candida metapsilosis [14]): inactive | MIC (Candida tropicalis [15]): 128 µg/mL (≈ 117 µM) | MIC (Candida tropicalis [16]): 2 µg/mL (≈ 1.83 µM) | MIC (Candida tropicalis [17]): 2 µg/mL (≈ 1.83 µM) | MIC (Candida parapsilosis [18]): 256 µg/mL (≈ 234 µM) | MIC (Candida orthopsilosis [19]): 2 µg/mL (≈ 1.83 µM) | Activity (Candida tropicalis [20]): 8 µg/mL | Activity (Candida orthopsilosis [21]): 32 µg/mL | Activity (Candida orthopsilosis [22]): 32 µg/mL | Activity (Candida tropicalis [23]): Active | Activity (Candida albicans [24]): Active | Activity (Candida orthopsilosis [25]): Active
